Several values for one entry are separate records, joined by “and”; a condition that tells them apart may be missing. Equal values may be shown once. Activity calls are given as the source filed them. The rule behind the calls is not given here.
Tests used:
Trypanothione reductase [1] = biological target: T1, Trypanothione reductase (Trypanosoma cruzi, UniProt P28593); assay: (§1) Inhibitory activity against Trypanosoma cruzi trypanothione reductase
[2] = biological target: T2, Glutathione reductase, mitochondrial (Homo sapiens, UniProt P00390); assay: Inhibitory activity against Human Erythrocyte glutathione reductase (GR).
T2 sequence (P00390 whole entry): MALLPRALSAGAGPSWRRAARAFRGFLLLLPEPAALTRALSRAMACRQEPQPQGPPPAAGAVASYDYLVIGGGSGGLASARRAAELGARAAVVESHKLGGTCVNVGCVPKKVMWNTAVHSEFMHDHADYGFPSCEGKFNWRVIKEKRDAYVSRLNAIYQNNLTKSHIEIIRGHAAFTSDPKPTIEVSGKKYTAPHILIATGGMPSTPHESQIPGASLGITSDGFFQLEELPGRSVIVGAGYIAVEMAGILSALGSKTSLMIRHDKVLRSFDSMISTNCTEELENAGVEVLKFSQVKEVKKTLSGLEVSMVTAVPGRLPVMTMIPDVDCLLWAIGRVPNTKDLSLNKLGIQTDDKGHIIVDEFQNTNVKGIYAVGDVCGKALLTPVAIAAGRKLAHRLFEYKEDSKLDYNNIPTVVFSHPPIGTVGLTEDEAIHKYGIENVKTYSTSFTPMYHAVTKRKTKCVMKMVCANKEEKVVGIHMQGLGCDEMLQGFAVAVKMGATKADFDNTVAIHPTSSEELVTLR

Trypanosoma brucei [3] = assay: Antiparasitic activity against Trypanosoma brucei; type: functional; conditions: read-out: ED50 (the source's name)
Trypanothione reductase [4] = biological target: T1, Trypanothione reductase; assay: as §1; remark: listed apart in the source
In short: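 T. cruzi TR, isolated enzyme (3 µg/mL), assayed at 25 °C in 0.02 M HEPES pH 7.25 with 0.15 M KCl, 1 mM EDTA and 0.1 mM NADPH. (ZCGdmapa)2 substrate was used at 0.24, 0.12, 0.06 or 0.03 mM, and Ki was fitted as linear competitive.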

Trypanosoma brucei [5] = assay: Activity against Trypanosoma brucei.
Trypanosoma cruzi [6] = assay: Antiparasitic activity against Trypanosoma cruzi.; type: functional; conditions: read-out: ED50 (the source's name)
Trypanosoma cruzi [7] = assay: Antiparasitic activity against Trypanosoma cruzi at the dose of 1 uM; type: functional
Trypanosoma cruzi [8] = assay: Antiparasitic activity against Trypanosoma cruzi at the dose of 3 uM; type: functional
[9] = biological target: T3, Glutathione reductase, mitochondrial (Homo sapiens) (UniProt P00390); assay: Compound at 1 mM was tested for the inhibition of human erythrocyte glutathione reductase; No inhibition
T3 sequence (whole entry): T2 sequence (P00390 whole entry)

T1 sequence (P28593 whole entry): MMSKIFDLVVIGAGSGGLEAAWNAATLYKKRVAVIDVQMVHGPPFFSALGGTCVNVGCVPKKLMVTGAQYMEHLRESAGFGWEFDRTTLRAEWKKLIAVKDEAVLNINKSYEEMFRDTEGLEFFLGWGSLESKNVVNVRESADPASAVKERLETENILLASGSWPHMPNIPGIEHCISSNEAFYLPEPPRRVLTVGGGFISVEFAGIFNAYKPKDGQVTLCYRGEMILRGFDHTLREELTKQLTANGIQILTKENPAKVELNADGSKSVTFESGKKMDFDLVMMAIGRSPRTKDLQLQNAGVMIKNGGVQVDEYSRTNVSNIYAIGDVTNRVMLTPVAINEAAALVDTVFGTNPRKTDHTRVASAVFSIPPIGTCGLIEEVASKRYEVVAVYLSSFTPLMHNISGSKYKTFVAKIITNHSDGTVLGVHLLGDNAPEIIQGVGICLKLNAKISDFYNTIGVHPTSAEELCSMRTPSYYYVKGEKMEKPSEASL

IC50 (Trypanothione reductase [1]) [µM]	EC50 (Trypanosoma brucei [3])	Ki (Trypanothione reductase [4]) [µM]	SMILES	other results
12.7	0.675 µg/mL and 1.41 µM	1.7	C[N+](C)(CCCN1c2ccccc2Sc2ccc(Cl)cc21)Cc1ccc(Cl)cc1	Ki [2]: 2200 µM
–	–	–	C[N+](C)(CCCN1c2ccccc2Sc2ccc(Cl)cc21)CC(=O)c1ccc2ccc3cccc4ccc1c2c34	ED50 (Trypanosoma brucei [5]): 0.475 µg/mL
9.3	0.068 µg/mL and 120 nM	1.55	C[N+](C)(CCCN1c2ccccc2Sc2ccc(Cl)cc21)Cc1ccc2ccccc2c1	–
4.1	0.023 µg/mL and 42 nM	0.68	CC(C)(C)c1ccc(C[N+](C)(C)CCCN2c3ccccc3Sc3ccc(Cl)cc32)cc1	EC50 (Trypanosoma cruzi [6]): < 1 µM; inhibition at 1 µM (Trypanosoma cruzi [7]): 59.2%; inhibition at 3 µM (Trypanosoma cruzi [8]): 66.2%
0.78	0.546 µg/mL and 1.07 µM	0.12	C[N+](C)(CCCN1c2ccccc2Sc2ccc(Cl)cc21)Cc1ccc(Cl)c(Cl)c1	–
3.9	–	0.47	Cc1ccc(C[N+](C)(C)CCCN2c3ccccc3Sc3ccc(Cl)cc32)cc1C	–
10.8	0.205 µg/mL and 410 nM	1.8	Cc1ccc(C[N+](C)(C)CCCN2c3ccccc3Sc3ccc(Cl)cc32)cc1	–
1.2	0.035 µg/mL and 62 nM	0.71	C[N+](C)(CCCN1c2ccccc2Sc2ccc(Cl)cc21)C(c1ccccc1)c1ccccc1	–
28	–	1.1	C[N+](C)(C)CCCN1c2ccccc2Sc2ccc(Cl)cc21	–
10.4	0.191 µg/mL and 350 nM	0.47	C[N+](C)(CCCN1c2ccccc2Sc2ccc(Cl)cc21)Cc1ccc(OCc2ccccc2)cc1	–
12.8	–	1.23	C[N+](C)(CCCN1c2ccccc2Sc2ccc(Cl)cc21)CC(=O)C12CC3CC(CC(C3)C1)C2	–
8.02	–	1.3	C[N+](C)(CCCN1c2ccccc2Sc2ccc(Cl)cc21)Cc1ccccc1	–
2.95	3.11 µg/mL and 5.28 µM	0.56	COc1ccc2c(C[N+](C)(C)CCCN3c4ccccc4Sc4ccc(Cl)cc43)cc(=O)oc2c1	–
8.6	0.159 µg/mL and 280 nM	1.43	Cc1cc(C(=O)C[N+](C)(C)CCCN2c3ccccc3Sc3ccc(Cl)cc32)ccc1Cl	–
10.5	0.159 µg/mL and 320 nM	2.3	C[N+](C)(CCCN1c2ccccc2Sc2ccc(Cl)cc21)CC1CCCCC1	Ki [2]: 2000 µM
11.9	0.508 µg/mL and 900 nM	1.5	C[N+](C)(CCCN1c2ccccc2Sc2ccc(Cl)cc21)Cc1ccc(Br)cc1	–
5.4	–	0.77	COc1cc(C[N+](C)(C)CCCN2c3ccccc3Sc3ccc(Cl)cc32)cc(OC)c1	–
17.9	0.348 µg/mL and 650 nM	2.98	C[N+](C)(CCCN1c2ccccc2Sc2ccc(Cl)cc21)Cc1ccc([N+](=O)[O-])cc1.[Cl-]	–
–	–	–	CN(C)CCCN1c2ccccc2Sc2ccc(Cl)cc21	NI [9]: inactive
10	1.48 µg/mL and 2.55 µM	1.67	C[N+](C)(CCCN1c2ccccc2Sc2ccc(Cl)cc21)Cc1c(F)c(F)c(F)c(F)c1F	–
6.6	0.245 µg/mL and 470 nM	2.4	C[N+](C)(CCCN1c2ccccc2Sc2ccc(Cl)cc21)Cc1cccc(Cl)c1	–

From ChEMBL document CHEMBL1133619, “Use of an additional hydrophobic binding site, the Z site, in the rational drug design of a new class of stronger trypanothione reductase inhibitor, quaternary alkylammonium phenothiazines” (J Med Chem, 2000)
